For data set [1], the system named is Platelet. As to the kind of experiment: Antiplatelet activity in sheep platelet rich plasma assessed as inhibition of ADP-induced platelet aggregation pretreated for 2.5 mins followed by ADP addition by photometric analysis. The class given is functional, cell-free. The following applies: Ovis aries. The method in brief:
(§1)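 Citrated sheep blood spun 24 min at 140g to give PRP, diluted with platelet-free plasma (1000g, 10 min) to 300 000-400 000 platelets/mm³. Aggregation read photometrically (Born method) at 37 °C in stirred PRP as light transmission or optical density change. Agents dissolved in saline buffered to pH 7.4 with sodium barbitone. ADP added to 0.67 μM.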

The nature of data set [2]: Antiplatelet activity in sheep platelet rich plasma assessed as inhibition of ADP-induced platelet aggregation pretreated for 2.5 mins followed by ADP addition by photometric analysis relative to adenosine. In kind it is functional, Ovis aries. An outline of the steps: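 Sheep PRP (300 000-400 000 platelets/mm³), 37 °C, stirred, Born photometric read-out. Analogue incubated 2.5 min before ADP (final 0.67 μM). Four doses per analogue. Rate taken as initial slope of the aggregation curve. Potency from log dose vs. percent inhibition plots, expressed relative to adenosine run on each PRP batch. Means of at least four determinations.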

Data set [3] concerns Platelet. Description: Antiplatelet activity in sheep platelet rich plasma assessed as inhibition of serotonin-induced platelet aggregation pretreated for 1 min followed by serotonin addition by photometric analysis. In kind it is functional, cell-free. The following applies: Ovis aries. An outline of the steps:
(§2)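 Serotonin-induced aggregation in sheep PRP adjusted to 300 000-400 000 platelets/mm³, measured at 37 °C by Born photometry in stirred samples. Inhibitor given 1 min before serotonin, with serotonin final 1.6 μM. Agents dissolved in barbitone-buffered saline, pH 7.4.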

The subject of data set [4] is Rattus norvegicus. Description: Cardiotoxicity in anesthetized rat assessed as effect on heart rate up to 2.5 umol/kg, iv. In kind it is toxicity, organism-based. The following applies: in vivo.
Data set [5] deals with Rattus norvegicus. As to the kind of experiment: Toxicity in anesthetized rat assessed as hypotensive potency up to 2.5 umol/kg, iv relative to adenosine. In kind it is organism-based. The following applies: in vivo.
Data set [6] is described as follows: Stimulation of platelet aggregation in sheep platelet rich plasma at 100 uM pretreated for 1 min followed by ADP addition by photometric analysis. The class given is ADME, cell-free, Ovis aries. An outline of the steps:
as §1

For data set [7], the system named is Platelet. As to the kind of experiment: Antiplatelet activity in sheep platelet rich plasma assessed as inhibition of serotonin-induced platelet aggregation at 100 uM pretreated for 1 min followed by serotonin addition by photometric analysis. The following applies: Ovis aries. In kind it is functional, cell-free. The method in brief: as §2
The subject of data set [8] is Platelet. As to the kind of experiment: Antiplatelet activity in sheep platelet rich plasma assessed as inhibition of ADP-induced platelet aggregation up to 300 uM pretreated for 2.5 mins followed by ADP addition by photometric analysis. In kind it is functional, cell-free. As to conditions: Ovis aries. An outline of the steps:
as §1

Data set [9] deals with Platelet. As to the kind of experiment: Antiplatelet activity in sheep platelet rich plasma assessed as inhibition of serotonin-induced platelet aggregation at 200 uM pretreated for 1 min followed by serotonin addition by photometric analysis. The class given is functional, cell-free. As to conditions: Ovis aries. The method in brief: as §2
Data set [10] has as its system Platelet. As to the kind of experiment: Antiplatelet activity in sheep platelet rich plasma assessed as inhibition of ADP-induced platelet aggregation at 3.75 uM pretreated for 1 min followed by ADP addition by photometric analysis. The following applies: Ovis aries.
Data set [11] deals with Platelet. Description: Antiplatelet activity in sheep platelet rich plasma assessed as inhibition of ADP-induced platelet aggregation at 100 uM pretreated for 1 min followed by ADP addition by photometric analysis. As to conditions: Ovis aries. In kind it is functional, cell-free. The method in brief: as §1

Structures are written as SMILES. The source made the active and inactive calls. The calls are words filed in the database; no cut-off is given here. Where only a bound is given, the exact number is not on record here.

With `COc1nc(N)c2ncn([C@@H]3O[C@H](COP(=O)(O)O)[C@@H](O)[C@H]3O)c2n1`, in the data set on Platelet [1], the inhibition result was “Dose-dependent effect”. In data set [2], the “fold change (FC)” value is given as 0.034. Also, in the data set on Platelet [3], the inhibition entry is “inactive”.
As for `Nc1ncnc2c1ncn2[C@@H]1O[C@H](COP(O)(O)=S)[C@@H](O)[C@H]1O`, in data set [2], the “fold change (FC)” value was 0.04. The inhibition result with Platelet [3] was “inactive”.
In the case of `CSc1nc(N)c2ncn([C@@H]3O[C@H](COP(=O)(O)O)[C@@H](O)[C@H]3O)c2n1`, the inhibition entry with Platelet [1] was “Dose-dependent effect”. The “fold change (FC)” value in data set [2] is recorded as 2.41. In addition, the Activity result with Rattus norvegicus [4] was “Non-toxic”; in the data set on Rattus norvegicus [5], less than 1%. Besides, the inhibition result in the data set on Platelet [3] is “inactive”.
As for `CCOc1nc(N)c2ncn([C@@H]3O[C@H](COP(=O)(O)O)[C@@H](O)[C@H]3O)c2n1`, the inhibition result with Platelet [1] was “Dose-dependent effect”. Also, the “fold change (FC)” value in data set [2] is recorded as 0.103. Also, the inhibition entry in the data set on Platelet [3] is “inactive”.
The corresponding values for `CNc1nc(Cl)nc2c1ncn2[C@@H]1O[C@H](COP(=O)(O)O)[C@@H](O)[C@H]1O` are “Dose-dependent effect”, 0.12 and “inactive”.
Consider `Nc1nc(Cl)nc2c1ncn2[C@@H]1O[C@H](COS(N)(=O)=O)[C@@H](O)[C@H]1O`, for which, in [6], the Activity result is reported as “Toxic”. In addition, the inhibition result with Platelet [7] is “Active”. The inhibition entry with Platelet [8] was “inactive”.
Take `CNc1nc(N)c2ncn([C@@H]3O[C@H](COP(=O)(O)O)[C@@H](O)[C@H]3O)c2n1`: the inhibition result with Platelet [1] was “Dose-dependent effect”. In data set [2], the “fold change (FC)” value was determined as 0.027. In addition, in the data set with Platelet [3], the inhibition result was “inactive”.
On to `Nc1ncnc2c1ncn2[C@@H]1O[C@H](COS(N)(=O)=O)[C@@H](O)[C@H]1O`, for which the Activity entry in data set [6] is “Toxic”. Also, the inhibition entry with Platelet [9] was “Active”. Besides, in the data set on Platelet [8], the inhibition result is “inactive”.
`Nc1nc(C(F)(F)F)nc2c1ncn2[C@@H]1O[C@H](COP(=O)(O)O)[C@@H](O)[C@H]1O`: in the data set with Platelet [1], the inhibition result was “Dose-dependent effect”. Moreover, the “fold change (FC)” value in [2] was determined as 0.22. For the same compound, the inhibition result in the data set on Platelet [3] was “inactive”.
The corresponding values for `CCNc1nc(N)c2ncn([C@@H]3O[C@H](COP(=O)(O)O)[C@@H](O)[C@H]3O)c2n1` are “Dose-dependent effect”, 0.027 and “inactive”.
The corresponding values for `CNc1nc(SC)nc2c1ncn2[C@@H]1O[C@H](COP(=O)(O)O)[C@@H](O)[C@H]1O` are “Dose-dependent effect”, 0.46 and “inactive”.
For the compound `CCSc1nc(N)c2ncn([C@@H]3O[C@H](COP(O)(O)=S)[C@@H](O)[C@H]3O)c2n1.N.N`, the “fold change (FC)” value in data set [2] is recorded as 13.4. In the data set with Platelet [10], the inhibition entry was “Active”. Besides, the Activity entry in the data set with Rattus norvegicus [4] is “Non-toxic”; in the data set with Rattus norvegicus [5], less than 1%. For the same compound, the inhibition entry in the data set on Platelet [3] was “inactive”.
Take `Nc1ncnc2c1ncn2[C@@H]1O[C@H](CO)[C@@H](O)[C@H]1O`: the inhibition result in the data set with Platelet [10] is “Active”.
Regarding `CCSc1nc(N)c2ncn([C@@H]3O[C@H](COP(=O)(O)O)[C@@H](O)[C@H]3O)c2n1`, in the data set with Platelet [1], the inhibition result was “Dose-dependent effect”. Further, the “fold change (FC)” value in [2] is recorded as 5.2. In addition, the inhibition result in the data set on Platelet [10] is “Active”. The Activity entry was “Non-toxic” with Rattus norvegicus [4] and less than 1% with Rattus norvegicus [5]. In addition, in the data set on Platelet [3], the inhibition result was “inactive”.
On to `CSc1nc(N)c2ncn([C@@H]3O[C@H](COP(O)(O)=S)[C@@H](O)[C@H]3O)c2n1.N.N`, for which the “fold change (FC)” value in data set [2] was 4. For the same compound, the figures for the Activity result in the data set with Rattus norvegicus [4] and in the data set with Rattus norvegicus [5] were “Non-toxic” and less than 1%, respectively. For the same compound, the inhibition entry with Platelet [3] is “inactive”.
For the compound `N.N.Nc1nc(Cl)nc2c1ncn2[C@@H]1O[C@H](COP(O)(O)=S)[C@@H](O)[C@H]1O`, in [2], the “fold change (FC)” value was determined as 0.44. For the same compound, in the data set with Platelet [3], the inhibition entry was “inactive”.
With `Nc1nc(Cl)nc2c1ncn2[C@@H]1O[C@H](COP(=O)(O)O)[C@@H](O)[C@H]1O`, the inhibition entry in the data set with Platelet [1] was “Dose-dependent effect”. Moreover, in data set [2], the “fold change (FC)” value came to 0.12. Moreover, the inhibition entry in the data set with Platelet [3] was “inactive”.
On the same counts, the results for `Nc1ncnc2c1ncn2[C@@H]1O[C@H](COP(=O)(O)O)[C@@H](O)[C@H]1O` [ADENOSINE PHOSPHATE] are “Dose-dependent effect”, 0.12 and “inactive”.
Consider `CSc1nc(N)c2ncn([C@@H]3O[C@H](COS(N)(=O)=O)[C@@H](O)[C@H]3O)c2n1`, for which the inhibition result in the data set on Platelet [11] and in the data set with Platelet [9] was “Active” each time.

The values are drawn from ChEMBL document CHEMBL3244104, “New inhibitors of platelet aggregation. 5'-Phosphate, 5'-phosphorothioate, and 5'-O-sulfamoyl derivatives of 2-substituted adenosine analogues” (J Med Chem, 1978).
